Sampled rows, rich in hits. Any-hit rate of the full collection: about 3.7%.
NR3A LBD binder: NR3A (human) ligand-binding domain modulation | NR3A LBD differential scanning fluorimetry, Tm shift; 0% = protein alone, 100% = glycine-bound protein | Tm shift relative to glycine control, % at 25 µM | actives 2.5% (n = 340,000) | AID 1259313;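 active means melting temperature shift of at least 10% of the positive control shift, at one fixed dose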
aDG glyco act: increases alpha dystroglycan glycosylation; actives 0.22% (n = 360,000); Pro5-aDG cells, alpha-DG glycosylation AlphaScreen (IIH6); 0% Pro5, 100% B10-LARGE cell signal; activation, % at 10 µM; AID 624168;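 active means activation of at least 8% versus controls, or a plate z-score of at least 8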;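 further: Pro5 are CHO cells carrying HIG-tagged alpha-DG that lacks glycosylation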
proCasp3 act: activators of human procaspase-3. actives 0.11% (n = 330,000). activation, % at 8.5 µM. recombinant procaspase-3 D3A, Ac-DEVD-pNA absorbance 405 nm. P42574;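 active means activation above the mean of all tested compounds plus 3 SD, cut at about 21% in these data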;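 further: 0% = DMSO alone and 100% = DMSO wells spiked with extra 5 µM PC-3 D3A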
Target sequence (P42574 whole entry D9A/D28A/D175A): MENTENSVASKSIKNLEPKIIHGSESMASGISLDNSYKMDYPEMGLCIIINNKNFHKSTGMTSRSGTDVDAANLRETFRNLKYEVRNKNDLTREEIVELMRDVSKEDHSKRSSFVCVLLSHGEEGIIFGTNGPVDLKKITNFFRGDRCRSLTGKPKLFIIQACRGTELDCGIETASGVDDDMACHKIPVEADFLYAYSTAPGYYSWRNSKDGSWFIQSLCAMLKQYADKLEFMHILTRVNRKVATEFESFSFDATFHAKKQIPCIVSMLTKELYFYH
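Test system: Procaspase-3 D3A mutant, all three cleavage aspartates alanine | Dosing: Single dose, 8.5 µM nominal compound, 0.8% DMSO | Schedule: 1 h preincubation, 2 h reaction | Technique: 405 nm absorbance of p-nitroaniline, reads at 0 and 120 min | Repeats: One well per compound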
MPTP inh: blocks calcium-induced mitochondrial swelling; actives 1.4% (n = 360,000); inhibition, % at 10 µM; AID 602449; isolated mouse mitochondria, Ca2+ swelling absorbance, 30 min;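 active means inhibition of 50% or more, scaled per plate between neutral and stimulator controls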;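 further: 0% = DMSO wells given calcium and 100% = 1 mM EGTA wells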
procasp7 counter: counter-screen: procaspase-7 (human) activation; P55210; actives 0.093% (n = 330,000); activation, % at 8.5 µM; recombinant procaspase-7, Ac-DEVD-pNA absorbance 405 nm; D23A/D198A/D206A triple mutant, cannot self-cleave; scale: DMSO 0, 5 µM enzyme 100;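 active means percent activation above the screen-wide mean plus 3 SD, cut at about 25% in these data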
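Assay system: Uncleavable procaspase-7 mutant enzyme; Input: 2 µM procaspase-7 mutant as dispensed; Also added: DEVD-pNA substrate; Medium: Zinc-free HEPES pH 7.4 with 300 mM NaCl, 0.01% Triton X-100; Timing: 1 h compound preincubation, 2 h substrate cleavage, 25 °C; Measured by: Epi-absorbance of released pNA at 405 nm, two timepoints.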
Numbers without * were called inactive; · = not tested or not shown; ! = not confirmed by another sample.

SMILES | NR3A LBD binder | aDG glyco act | proCasp3 act | MPTP inh | procasp7 counter
CCCc1c(C(=O)N/N=C/c2cccnc2)nnn1-c1nonc1N | 31.9* | -0.4 | 5.0 | -0.1 | 1.7
CC(C)(C)c1ccc(S(=O)(=O)NCC(=O)Nc2ccc(-c3nc4ccccc4s3)cc2)cc1 | 7.4 | 0.4 | -0.9 | 6.3 | 3.1
O=C([O-])c1cc(-c2ccccc2)cc(-c2ccccc2)[n+]1Cc1ccccc1 | · | · | 4.8 | · | 0.1
Nc1nonc1-n1nnc(C(=O)N/N=C/c2cccc(O)c2)c1CN1CCCC1 | 11.9* | -0.2 | · | 1.5 | ·
CN(C)c1ccc(/C=N/NC(=O)c2nnn(-c3nonc3N)c2COc2ccc(F)cc2)cc1 | 11.1* | -0.1 | -4.3 | 1.0 | -3.5
C=CCn1c(Cc2cccs2)nnc1SCC(=O)c1ccc2ccccc2c1 | 15.7* | 2.6 | 1.2 | 1.0 | 14.0
CCOc1ccccc1NC(=O)COC(=O)COc1cccc2c1OC(C)(C)C2 | · | -0.2 | · | 1.4 | ·
COC(=O)CSc1nc2nc(C)c(Br)cc2[nH]1 | -0.3 | -0.3 | 8.4 | 1.3 | 3.0
O=C(CSc1nnc(-c2ccccc2O)n1Cc1ccccc1)NNC(=O)c1ccccc1O | -7.1 | 0.2 | 0.5 | 3.1 | -8.1
O=[N+]([O-])c1ccc(SCCc2ccncc2)cc1 | 11.4*! | 0.5 | -11.7 | 3.6 | -27.2
COCC(=O)N1CCC(Oc2ccc(C(=O)NCCCC3CCCC3)cc2)CC1 | -0.9 | 0.0 | · | -2.5 | ·
Cn1c(=O)c2cc(NC(=O)NCCc3ccccc3)ccc2n1Cc1cccc(C(F)(F)F)c1 | · | 1.1 | · | 6.3 | ·
CCN1CCc2c(sc(NC(=O)c3ccc(S(=O)(=O)N(C)c4ccccc4)cc3)c2C(=O)NC)C1 | 6.5 | 43.2* | -3.4 | -0.1 | -3.3
Cc1cccc([C@@H]2[C@@H]3C(=O)N(Cc4ccccc4)C(=O)[C@@H]3[C@]3(C)C(=O)N(c4ccc(C(F)(F)F)cc4)C(=O)N23)c1 | 12.7* | 0.3 | 3.9 | 2.8 | -2.0
Cc1ccc(O)c(-c2cc(-c3cccc(Br)c3)n[nH]2)c1 | 28.3* | -0.2 | -5.6 | 4.6 | 1.7
COc1ccc2cc(C(=O)N/N=C/c3cc(OC)c(OC)c(OC)c3)[nH]c2c1 | 18.8* | 0.0 | 1.2 | 0.8 | -2.8
Cc1nc(Nc2ccc(Cl)cc2Cl)sc1C(=O)Nc1ccccc1 | 43.0* | 1.4 | 4.8 | 45.5 | -0.7
NC(=O)[C@@H]1CC2(CC(c3cccc(NC(=O)COc4ccc(Cl)cc4)c3)=NO2)CN1C(=O)COc1ccc(Cl)cc1 (stereo partly specified) | 23.2* | -0.1 | -6.7 | -1.7 | -7.2
O=[N+]([O-])c1ccc2nc(NN=Cc3ccc(O)cc3)sc2c1 | 23.1* | 0.0 | · | 7.4 | ·
COc1ccc2cc(C(=O)Nc3ccc(S(N)(=O)=O)cc3)sc(=O)c2c1OC | 22.5* | 0.6 | 0.6 | -4.5 | 16.5
Cc1[nH]c2ccccc2c1C1=NNC(=Nc2ccc(F)cc2)SC1 | 12.0* | -0.2 | -10.0 | 0.6 | -11.8
COc1ccc(NC(=O)c2ccccc2F)cc1Cl | 30.1* | -0.2 | 3.6 | -0.4 | 8.7
COc1ccc(OC)c(S(=O)(=O)N2CCC(C(=O)NCCc3ccc(OC)c(OC)c3)CC2)c1 | 10.9* | -0.2 | 8.2 | 0.4 | 7.3
Cc1ccc(S(=O)(=O)N2CCC(C(=O)OCC(=O)NC(C)c3ccc(F)cc3)CC2)cc1C (stereo unspecified) | 0.3 | -0.3 | 5.6 | -0.9 | 0.8
CCOc1cc(C(=O)N[C@@H](C)C(=O)N2CCC3(CC2)NCCc2[nH]cnc23)cc(OCC)c1OCC | -6.2 | -0.1 | 2.6 | -0.7 | -14.5
SMILES | NR3A LBD binder | aDG glyco act | proCasp3 act | MPTP inh | procasp7 counter
Cc1ccc(S(=O)(=O)N(CCC(=O)O)c2ccccc2)cc1 | 15.3* | 0.1 | -12.1 | 1.1 | 7.8
Cc1ccc(NC(=O)CN(C)C(=O)c2cccnc2Nc2cccc(C(F)(F)F)c2)cc1 | 16.2* | 0.2 | 6.9 | 5.2 | -2.7
CCNC(=S)Nc1ccc2c(c1)oc1ccccc12 | 10.2* | 0.2 | -9.3 | 41.6 | 1.6
COC(=O)CSC(C(=O)Nc1ccc(C)c(C)c1)c1ccccc1 (stereo unspecified) | -0.3 | 0.1 | 5.0 | 0.9 | 8.1
Cc1cc(N2CCCCC2)n2ncc(-c3ccccc3)c2n1 | 3.8 | 0.7 | -9.9 | 0.7 | 2.5
O=c1oc2ccccc2cc1-c1csc(Nc2nc3c(F)cccc3s2)n1 | 23.3* | -0.1 | -4.2 | 39.4 | 4.8

Screening results deposited in PubChem BioAssay by several laboratories.
